Measurements published in ChEMBL document CHEMBL1914421, “Aminomethyltetrazoles as potential inhibitors of the γ-aminobutyric acid transporters mGAT1-mGAT4: synthesis and biological evaluation” (Bioorg Med Chem, 2011).
pIC50: −log10 of the molar value.

Experiments:
[1] = test system: betaine/GABA transporter BGT-1 (Slc6a12, Mus musculus); test: Residual mouse GAT2-mediated [3H]GABA uptake expressed in human HEK cells at 1 mM; details: HEK293
[2] = test system: GABA transporter Slc6a13 (Mus musculus); test: Residual mouse GAT3-mediated [3H]GABA uptake expressed in human HEK cells at 1 mM; details: HEK293
[3] = target: Sodium- and chloride-dependent GABA transporter 1 (Mus musculus) (UniProt P31648); test: Residual mouse GAT1-mediated [3H]GABA uptake expressed in human HEK cells at 1 mM; details: HEK293
[4] = target: T1, GABA transporter 4 (Mus musculus) (UniProt P31650); test: Residual mouse GAT4-mediated [3H]GABA uptake expressed in human HEK cells at 1 mM; details: HEK293
T1 sequence (whole entry): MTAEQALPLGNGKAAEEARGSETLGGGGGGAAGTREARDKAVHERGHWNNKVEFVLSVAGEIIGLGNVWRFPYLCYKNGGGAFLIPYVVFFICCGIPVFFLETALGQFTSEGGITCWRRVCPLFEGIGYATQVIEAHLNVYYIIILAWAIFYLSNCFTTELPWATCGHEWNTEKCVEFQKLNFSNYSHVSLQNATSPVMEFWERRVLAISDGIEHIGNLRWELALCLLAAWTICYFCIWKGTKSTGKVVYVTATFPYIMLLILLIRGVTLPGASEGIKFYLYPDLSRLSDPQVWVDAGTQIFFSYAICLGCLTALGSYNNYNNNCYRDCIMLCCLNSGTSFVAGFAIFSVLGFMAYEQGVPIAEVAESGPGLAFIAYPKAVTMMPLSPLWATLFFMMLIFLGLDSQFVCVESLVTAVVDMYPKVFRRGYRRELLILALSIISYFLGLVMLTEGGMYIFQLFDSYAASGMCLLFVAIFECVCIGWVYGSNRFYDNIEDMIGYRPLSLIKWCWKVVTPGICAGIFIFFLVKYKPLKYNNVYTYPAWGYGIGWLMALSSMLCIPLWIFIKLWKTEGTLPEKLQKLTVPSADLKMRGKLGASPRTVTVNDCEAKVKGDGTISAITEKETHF

[5] = target: Sodium- and chloride-dependent GABA transporter 1 (Mus musculus) (UniProt P31648); test: Residual mouse GAT1-mediated [3H]GABA uptake expressed in human HEK cells at 100 uM; details: HEK293
HEK293 = test: Residual mouse GAT4-mediated [3H]GABA uptake expressed in human HEK cells at 100 uM
[6] = test system: GABA transporter Slc6a13 (Mus musculus); test: Residual mouse GAT3-mediated [3H]GABA uptake expressed in human HEK cells at 100 uM; details: HEK293
[7] = test system: betaine/GABA transporter BGT-1 (Slc6a12, Mus musculus); test: Residual mouse GAT2-mediated [3H]GABA uptake expressed in human HEK cells at 100 uM; details: HEK293
[8] = Inhibition of mouse GAT4-mediated [3H]GABA uptake expressed in human HEK cells; format: cell-based; details: HEK293
Method in brief: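 Specific [3H]GABA uptake was measured at the murine transporter subtype, and results are given as pIC50 ± SEM from three independent experiments, each run in triplicate.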

[9] = Inhibition of GAT mediated [3H]GABA uptake in rat brain synaptosomes; format: subcellular
Mus musculus [10] = species: Mus musculus; test: Selectivity ratio of IC50 for mouse GAT3 to IC50 for mouse GAT1
Mus musculus [11] = species: Mus musculus; test: Selectivity ratio of IC50 for mouse GAT3 to IC50 for mouse GAT4
[12] = target: T2, Sodium- and chloride-dependent GABA transporter 1 (Mus musculus, UniProt P31648); test: Inhibition of mouse GAT1-mediated [3H]GABA uptake expressed in human HEK cells; format: cell-based, HEK293
Method in brief: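 Specific [3H]GABA uptake measured at murine GAT1. Inhibition reported as pIC50 ± SEM from three independent experiments, each run in triplicate. Where stated, some values are the mean of two independent experiments, or one experiment in triplicate.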

GABA transporter 4 = target: T3, GABA transporter 4 (Mus musculus, UniProt P31650); test: Inhibition of mouse GAT4-mediated [3H]GABA uptake expressed in BHK cells; format: cell-based
T3 sequence (P31650 whole entry): T1 sequence (whole entry)

[13] = target: T2, Sodium- and chloride-dependent GABA transporter 1; test: Inhibition of mouse GAT1-mediated [3H]GABA uptake expressed in BHK cells; format: cell-based

SMILES | residual activity [5] [%] | residual activity [6] [%] | residual activity [7] [%] | pIC50 [8] | level, % of control (HEK293) [%] | further results
C1CN(Cc2nnn[nH]2)CCN1 |  |  |  |  |  | residual activity [1]: 75.4%; residual activity [2]: 102%; residual activity [3]: 90%; residual activity [4]: 101%
c1ccc(C(CCCNCc2nnn[nH]2)c2ccccc2)cc1 | 82 | 75.1 | 89.3 |  | 87.4 | 
NCC(=O)O |  |  |  |  |  | residual activity [3]: 83.1%; residual activity [4]: 69.7%
C(CCNCc1nnnn1Cc1ccccc1)=C(c1ccccc1)c1ccccc1 | 69.4 | 53.5 | 84.1 |  | 53.1 | 
NCCCc1nnn[nH]1 |  |  |  |  |  | pIC50 [9]: > 4.00
c1ccc2c(c1)c1ccccc1n2CCCNCc1nnn[nH]1 | 86.3 | 83.6 | 81.6 |  | 78.7 | 
C1CC(c2nnn[nH]2)CCN1 |  |  |  |  |  | pIC50 [9]: > 4.00
c1ccc(Cn2nnnc2CNCCCC(c2ccccc2)c2ccccc2)cc1 | 68.1 |  |  |  | 49.6 | 
NCCNCc1nnn[nH]1 |  |  |  |  |  | residual activity [1]: 80%; residual activity [2]: 86.3%; residual activity [3]: 81.7%; residual activity [4]: 60.7%
NCc1nnn[nH]1 |  |  |  |  |  | residual activity [1]: 59.4%; residual activity [2]: 66.5%; residual activity [3]: 85.1%; residual activity [4]: 78.9%
C1=C(c2nnn[nH]2)CCNC1 |  |  |  |  |  | pIC50 [9]: > 4.00
C1CNCC(c2nnn[nH]2)C1 (stereo not given) |  |  |  |  |  | pIC50 [9]: > 4.00
COc1ccccc1C1(O)CCN(CCCn2c3ccccc3c3ccccc32)CC1 |  |  |  | 4.78 |  | pIC50 [12]: 4.99; pIC50 (GABA transporter 4): 4.82; pIC50 [13]: 4.72
CC(C)(C)CC(C)(C)n1nnnc1CNCCN |  |  |  |  |  | residual activity [1]: 142%; residual activity [2]: 71.1%; residual activity [3]: 133%; residual activity [4]: 92.5%
c1ccc(C(NCc2nnn[nH]2)c2ccccc2)cc1 | 69.7 | 94.2 | 94.2 |  | 85.4 | 
c1ccc(Cn2nnnc2CNCCC(c2ccccc2)c2ccccc2)cc1 | 73.9 | 51.7 | 61.6 | 4.20 |  | 
C(CCNCc1nnn[nH]1)=C(c1ccccc1)c1ccccc1 | 86.1 | 73.8 | 76.9 |  | 101 | 
C1CN(Cc2nnn[nH]2)CCO1 |  |  |  |  |  | residual activity [1]: 88%; residual activity [2]: 87.8%; residual activity [3]: 90.6%; residual activity [4]: 90.8%
c1ccc(Cn2nnnc2CNC(c2ccccc2)c2ccccc2)cc1 | 81.1 |  | 84.5 |  | 57.2 | 
C(CNCc1nnnn1Cc1ccccc1)=C(c1ccccc1)c1ccccc1 | 57.3 |  |  | 4.38 |  | 
c1ccc(C(CCNCc2nnn[nH]2)c2ccccc2)cc1 | 100 | 72.6 | 53.2 |  | 80.5 | 
NCCc1nnn[nH]1 |  |  |  |  |  | pIC50 [9]: > 4.00
c1ccc(C(CNCc2nnn[nH]2)c2ccccc2)cc1 | 48.2 | 63.5 | 85.8 |  | 71.2 | 
C(CNCc1nnn[nH]1)=C(c1ccccc1)c1ccccc1 | 80.5 | 46.2 | 82 |  | 79.6 | 

Further lines, with some results ahead:

residual activity [5] [%] | residual activity [6] [%] | residual activity [7] [%] | pIC50 [8] | SMILES | level, % of control (HEK293) [%] | further results
59.1 |  | 75.9 | 4.35 | c1ccc(C(CNCc2nnnn2C2CCCCC2)c2ccccc2)cc1 |  | 
65.7 |  |  | 4.58 | CC(C)(C)CC(C)(C)n1nnnc1CNCC=C(c1ccccc1)c1ccccc1 |  | 
54.6 |  |  | 4.46 | c1ccc(C(CCNCc2nnnn2C2CCCCC2)c2ccccc2)cc1 |  | 
90.2 | 81.4 | 106 |  | CC(C)(C)CC(C)(C)n1nnnc1CN1CCNCC1 | 78.4 | 
70.7 |  | 77.1 | 4.53 | CC(C)(C)CC(C)(C)n1nnnc1CNCCC(c1ccccc1)c1ccccc1 |  | Ratio IC50 (Mus musculus [10]): 12; Ratio IC50 (Mus musculus [11]): 4
83.3 | 53.8 | 63.5 | 4.17 | CC(C)(C)CC(C)(C)n1nnnc1CNCC(c1ccccc1)c1ccccc1 |  | 
73.4 | 63.3 | 99 |  | CC(C)(C)CC(C)(C)n1nnnc1CN1CCOCC1 | 90.5 | 
85.6 |  | 81.4 |  | CC(C)(C)CC(C)(C)n1nnnc1CNC(c1ccccc1)c1ccccc1 | 56.9 | 
105 | 74 | 65.3 |  | CCCCNCc1nnn[nH]1 | 71.5 | 
83.3 | 49 | 60.3 | 4.31 | CCCCNCc1nnnn1C(C)(C)CC(C)(C)C |  | 
72.4 |  | 67.1 |  | c1ccc(Cn2nnnc2CNCC(c2ccccc2)c2ccccc2)cc1 | 52.3 | 
75.4 |  | 54.9 | 4.74 | CC(C)(C)CC(C)(C)n1nnnc1CNCCC=C(c1ccccc1)c1ccccc1 |  | 
64.5 |  | 69.5 |  | C(CCNCc1nnnn1C1CCCCC1)=C(c1ccccc1)c1ccccc1 | 58.2 | 
63.8 |  |  | 4.53 | CC(C)(C)CC(C)(C)n1nnnc1CNCCCC(c1ccccc1)c1ccccc1 |  | 
62.9 |  |  | 4.29 | C(CNCc1nnnn1C1CCCCC1)=C(c1ccccc1)c1ccccc1 |  | 
70.6 |  |  |  | c1ccc(C(CCCNCc2nnnn2C2CCCCC2)c2ccccc2)cc1 | 43.2 | 
75.1 | 68.8 | 72.6 |  | CC(C)(C)CC(C)(C)n1nnnc1CNCCCn1c2ccccc2c2ccccc21 | 59.7 | 
54.8 |  |  | 4.54 | c1ccc(C(NCc2nnnn2C2CCCCC2)c2ccccc2)cc1 |  | 
